Our source for the Activity and viability values is ChEMBL document CHEMBL4052629, “Scutellarin derivatives as apoptosis inducers: Design, synthesis and biological evaluation” (Eur J Med Chem, 2017).

Series [1] concerns HepG2. Description: Cell cycle arrest in human HepG2 cells assessed as accumulation at G1 phase at 0.6 uM after 72 hrs by propidium iodide staining-based flow cytometric analysis (reference value: 34%). The format is functional. A digest of the protocol:
(§1)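 Concentrations used were 0, 0.3, 0.6 and 1.2 μM in HepG2 and 0, 0.16, 0.31 and 1.25 μM in PC-3, with untreated cells as control, for 72 h. Cells were trypsinized, washed in PBS, fixed in cold ethanol at 4 °C overnight, then incubated 30 min in PBS containing RNase A and propidium iodide. DNA content was read by flow cytometry to give phase distribution.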
Background: Flow cytometry measures light scatter and fluorescence of single cells or particles in a stream.

Series [2] concerns HepG2. The experiment in a line: Cell cycle arrest in human HepG2 cells assessed as accumulation at G2/M phase at 1.2 uM after 72 hrs by propidium iodide staining-based flow cytometric analysis (reference value: 21.4%). The format is functional. The essentials: as §1
In series [3] the test system is HepG2. The experiment in a line: Induction of apoptosis in human HepG2 cells assessed as reduction in adherent cells at 0.3 to 0.6 uM after 48 hrs by Hoechst 33258 staining-based fluorescent microscopic analysis. The format is functional, cell-based. A digest of the protocol: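 HepG2 cells on sterile cover slips in 6-well plates exposed to 0, 0.3, 0.6 or 1.2 μM, or vehicle, for 48 h. Fixed in 4% paraformaldehyde for 10 min, PBS-washed, stained with Hoechst 33258 for 5 min. Nuclear morphology and adherent cell number viewed at 350 nm excitation / 460 nm emission. Non-treated cells served as control.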

Series [4] has as its system HepG2. The experiment in a line: Cell cycle arrest in human HepG2 cells assessed as accumulation at S phase after 72 hrs by propidium iodide staining-based flow cytometric analysis. The format is functional. The essentials:
as §1

In series [5] the test system is HepG2. Description: Induction of apoptosis in human HepG2 cells assessed as viable cells at 0.6 uM after 72 hrs by Annexin V-APC/7-AAD or propidium iodide staining-based flow cytometric analysis (reference value: 90.08%). The format is functional. Particulars: HepG2, 72 h, read-out: Activity.
Series [6] deals with HepG2. Description: Induction of apoptosis in human HepG2 cells assessed as early apoptotic cells at 0.6 uM after 72 hrs by Annexin V-APC/7-AAD or propidium iodide staining-based flow cytometric analysis (reference value: 1.87%). The format is functional.
For series [7], the system named is HepG2. Description: Induction of apoptosis in human HepG2 cells assessed as early apoptotic cells at 1.2 uM after 72 hrs by Annexin V-APC/7-AAD or propidium iodide staining-based flow cytometric analysis (reference value: 1.87%). Type of series: functional.
Series [8] has as its system L02. The experiment in a line: Induction of apoptosis in human LO2 cells assessed as late apoptotic cells at 50 uM after 72 hrs by Annexin V-FITC/7-AAD or propidium iodide staining-based flow cytometric analysis (reference value: 0.11%). The format is cell-based. Particulars: l02, 72 h.
For series [9], the system named is L02. Description: Induction of apoptosis in human LO2 cells assessed as early apoptotic cells at 1.2 uM after 72 hrs by Annexin V-FITC/7-AAD or propidium iodide staining-based flow cytometric analysis (reference value: 3.65%). The format is cell-based. Particulars: l02, 72 h.
In series [10] the test system is L02. The experiment in a line: Induction of apoptosis in human LO2 cells assessed as late apoptotic cells at 1.2 uM after 72 hrs by Annexin V-FITC/7-AAD or propidium iodide staining-based flow cytometric analysis (reference value: 0.11%). Type of series: cell-based. Particulars: l02, 72 h.
Series [11] has as its system HepG2. Description: Induction of apoptosis in human HepG2 cells assessed as reduction in mitochondrial membrane potential at 0.3 uM after 48 hrs by JC-1 staining-based flow cytometric analysis (reference value: 1.6%). The format is functional. Also noted: scale not given: the % may be the effect or the level left. The essentials: (§2)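 HepG2 cells cultured overnight, then incubated in triplicate with 0, 0.3, 0.6 or 1.2 μM, or vehicle, for 48 h. Stained with the cationic dye JC-1. Flow cytometry gave the percentage of cells with healthy versus collapsed mitochondrial membrane potential.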

Series [12] deals with HepG2. The experiment in a line: Induction of apoptosis in human HepG2 cells assessed as reduction in mitochondrial membrane potential at 1.2 uM after 48 hrs by JC-1 staining-based flow cytometric analysis (reference value: 1.6%). More on the design: scale not given: the % may be the effect or the level left. Type of series: functional. The essentials: as §2
Series [13] has as its system HepG2. Description: Induction of apoptosis in human HepG2 cells assessed as reduction in survivin expression levels at 2 uM after 24 hrs by membrane-based sandwich immunoassay. The format is functional, cell-based. The essentials: (§3)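 HepG2 cells exposed to 2 μM for 24 h. Proteins extracted per kit protocol. Relative levels of 35 apoptosis-related proteins measured on a human apoptosis antibody array.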

In series [14] the test system is HepG2. The experiment in a line: Induction of apoptosis in human HepG2 cells assessed as reduction in Hsp60 expression levels at 2 uM after 24 hrs by membrane-based sandwich immunoassay. Type of series: functional, cell-based. A digest of the protocol:
(§4)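 HepG2 cells treated at 2 μM for 24 h; protein extracts prepared per the kit protocol. Relative levels of 35 apoptosis-related proteins measured with a human apoptosis antibody array.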

Series [15] has as its system HepG2. Description: Induction of apoptosis in human HepG2 cells assessed as reduction in Hsp70 expression levels at 2 uM after 24 hrs by membrane-based sandwich immunoassay. Type of series: functional, cell-based. A digest of the protocol:
as §4

The subject of series [16] is HepG2. Description: Induction of apoptosis in human HepG2 cells assessed as reduction in c-IAP1 expression levels at 2 uM after 24 hrs by membrane-based sandwich immunoassay. Type of series: functional, cell-based. A digest of the protocol:
as §3

Series [17] concerns HepG2. The experiment in a line: Induction of apoptosis in human HepG2 cells after 72 hrs by Annexin V-APC/7-AAD or propidium iodide staining-based flow cytometric analysis. The format is functional, cell-based.
Series [18] relates to PC-3. Description: Induction of apoptosis in human PC3 cells assessed as chromatin condensation at 0.16 to 1.25 uM after 48 hrs by Hoechst 33258 staining-based fluorescent microscopic analysis. Type of series: functional, cell-based. A digest of the protocol: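 PC-3 cells grown on sterile cover slips were exposed to 0, 0.16, 0.31 or 1.25 μM, or vehicle, for 48 h. Then fixed with 4% paraformaldehyde for 10 min, washed twice in PBS, stained with Hoechst 33258 for 5 min and washed again. Nuclei imaged at 350 nm excitation and 460 nm emission.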

Series [19] relates to PC-3. Description: Induction of apoptosis in human PC3 cells assessed as necrotic cells at 0.16 uM after 72 hrs by Annexin V-APC/7-AAD or propidium iodide staining-based flow cytometric analysis (reference value: 2.43%). The format is functional.
For series [20], the system named is PC-3. The experiment in a line: Induction of apoptosis in human PC3 cells assessed as viable cells at 1.25 uM after 72 hrs by Annexin V-APC/7-AAD or propidium iodide staining-based flow cytometric analysis (reference value: 88.74%). Particulars: PC-3, 72 h, read-out: Activity. The format is functional.
For series [21], the system named is PC-3. The experiment in a line: Induction of apoptosis in human PC3 cells assessed as necrotic cells at 1.25 uM after 72 hrs by Annexin V-APC/7-AAD or propidium iodide staining-based flow cytometric analysis (reference value: 2.43%). Type of series: functional.
Series [22] relates to PC-3. Description: Induction of apoptosis in human PC3 cells assessed as reduction in mitochondrial membrane potential at 0.16 uM after 48 hrs by JC-1 staining-based flow cytometric analysis (reference value: 1.86%). Type of series: functional. Also noted: scale not given: the % may be the effect or the level left. A digest of the protocol:
(§5)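 After overnight culture, PC-3 cells were treated in triplicate with 0, 0.16, 0.31 or 1.25 μM, or vehicle, for 48 h. They were then loaded with JC-1, and the proportion with depolarized mitochondrial membrane potential was counted by flow cytometry.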

The test system of series [23] is PC-3. The experiment in a line: Induction of apoptosis in human PC3 cells assessed as reduction in mitochondrial membrane potential at 0.31 uM after 48 hrs by JC-1 staining-based flow cytometric analysis (reference value: 1.86%). Type of series: functional. More on the design: scale not given: the % may be the effect or the level left. The essentials:
as §5

Series [24] relates to PC-3. The experiment in a line: Induction of apoptosis in human PC3 cells assessed as reduction in mitochondrial membrane potential at 1.25 uM after 48 hrs by JC-1 staining-based flow cytometric analysis (reference value: 1.86%). More on the design: scale not given: the % may be the effect or the level left. Type of series: functional. A digest of the protocol: as §5
The test system of series [25] is PC-3. Description: Induction of apoptosis in human PC3 cells after 72 hrs by Annexin V-APC/7-AAD or propidium iodide staining-based flow cytometric analysis. The format is functional, cell-based.

Structures are written as SMILES. Activity calls are given as the source filed them. The calls are words filed in the database; no cut-off is given here.

`O=C(NCCCOc1no[n+]([O-])c1S(=O)(=O)c1ccccc1)[C@H]1O[C@@H](Oc2cc3oc(-c4ccc(OCc5ccccc5)cc4)cc(=O)c3c(O)c2OCc2ccccc2)[C@H](O)[C@@H](O)[C@@H]1O`: the Activity is 32.02% in the series on HepG2 [1]; 3.24% in the series with HepG2 [2]; “Dose-dependent effect” with HepG2 [4]; 13.13% in the series with HepG2 [6]; 13.46% with HepG2 [7]; 9.83% in the series with L02 [8]. Besides, the Activity in the series on L02 [9] is 14.2%; in the series on L02 [10], 2.76%; in the series with HepG2 [11], 15.14%; in the series on HepG2 [12], 58.47%; in the series with HepG2 [17], “Dose-dependent effect”. The result in the series with HepG2 [3], in the series with HepG2 [13], in the series with HepG2 [14], with HepG2 [15] and in the series with HepG2 [16] was Active. Besides, the viability at 0.6 µM in the series on HepG2 [5] was determined as 64.6%.
`COc1ccc(-c2cc(=O)c3c(O)c(OC)c(O[C@@H]4O[C@H](C(=O)NCCOc5no[n+]([O-])c5S(=O)(=O)c5ccccc5)[C@@H](O)[C@H](O)[C@H]4O)cc3o2)cc1`: the result in the series on PC-3 [18] was Active. Also, the Activity is 4.42% in the series with PC-3 [19]; 5.21% in the series with PC-3 [21]; 17.9% with PC-3 [22]; 35.91% in the series on PC-3 [23]; 61.01% with PC-3 [24]; “Dose-dependent effect” with PC-3 [25]. Also, in the series with PC-3 [20], the viability at 1.25 µM was found to be 36.3%.
